Here are results for 20 compounds from ChEMBL document CHEMBL1134356, “Correlation of anti-HIV activity with anion spacing in a series of cosalane analogues with extended polycarboxylate pharmacophores” (J Med Chem, 2001).

The CC50 is the concentration that lowers cell viability or growth by half. Read a high CC50 as better tolerance by the cells. A word on the EC50: it is the concentration that produces a half-maximal response.

For one experiment, the system named is CEM-SS. Put plainly: 50% cell death in uninfected CEM-SS cells was determined using MTS cytoprotection assay. It counts as functional. The settings on record: Homo sapiens. In a few lines: (§1)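 CEM-SS cells from exponential culture, 5 × 10^3 per well, mixed with pretitered HIV-1 RF and serially diluted compound. Incubated 6 days at 37 °C, 5% CO2. MTS added, colour developed overnight at 37 °C, read at 490 nm, expressed as percent of uninfected drug-free control. EC50 is 50% protection from cytopathic effect; CC50 is 50% death of uninfected cells. Triplicates on each of two sister plates, plate values averaged.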
On the technique in general: Tetrazolium dyes change colour on reduction, which living cells bring about.

The subject of experiment [1] is MT4. Kind of experiment: In vitro inhibition of cytopathic effect was determined against HIV-1 IIIB in MT-4 cells using MTT cytoprotection assay. Conditions: Homo sapiens.
In experiment [2] the test system is MT4. Kind of experiment: 50% cell death in uninfected MT-4 cells was determined using MTS cytoprotection assay. It counts as functional. The settings on record: Homo sapiens, in the assay text read “MTT cytoprotection assay” for “MTS cytoprotection assay”. The procedure, abridged:
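MT-4 cells at 6 × 10^5 cells/mL, infected with HIV-1 IIIB or HIV-2 ROD at 100–300 CCID50, or mock-infected. Serial 5-fold compound dilutions, triplicate wells. After 5 days, viability read by MTT reduction at 540 and 690 nm, median OD of three wells. CC50 is 50% drop in OD540 of mock-infected cells; EC50 is 50% protection from viral cytopathic effect.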

Experiment [3] is described as follows: In vitro inhibition of cytopathic effect was determined against HIV-1 RF in CEM-SS cells using MTS cytoprotection assay. Type of experiment: functional, cell-based. In a few lines:
as §1

The nature of experiment [4]: In vitro inhibition of cytopathic effect was determined against HIV-1 IIIB in MT-4 cells using MTT cytoprotection assay. Conditions: MT4. (In general: Protection from cytopathic effect is a common read-out in antiviral testing.)

Take `CC(C)CCCC(C)[C@H]1CC[C@H]2[C@@H]3CCC4C[C@@H](CCC=C(c5cc(Cl)c(O)c(C(=O)NCC(=O)O)c5)c5cc(Cl)c(O)c(C(=O)NCC(=O)O)c5)CC[C@]4(C)[C@H]3CC[C@]12C` (some centres undefined): the CC50 in the experiment with CEM-SS was over 200 µM; in the experiment with MT4 [2], over 125 µM. Further, the concentration for a half-maximal effect (EC50) with MT4 [1] was determined as 57.6 µM; in experiment [3], 3.4 µM.
On to `CC(C)CCCC(C)[C@H]1CC[C@H]2[C@@H]3CCC4C[C@@H](CCC=C(c5cc(Cl)c(O)c(C(=O)NCC(=O)OC(C)(C)C)c5)c5cc(Cl)c(O)c(C(=O)NCC(=O)OC(C)(C)C)c5)CC[C@]4(C)[C@H]3CC[C@]12C` (some centres undefined), for which the 50% cytotoxic concentration (CC50) in the experiment with CEM-SS and in the experiment on MT4 [2] was over 125 µM each time. Further, the EC50 in experiment [4] is over 125 µM.
Take `CC(C)CCCC(C)[C@H]1CC[C@H]2[C@@H]3CCC4C[C@@H](CCC=C(c5cc(Cl)c(O)c(C(=O)NCCC(=O)O)c5)c5cc(Cl)c(O)c(C(=O)NCCC(=O)O)c5)CC[C@]4(C)[C@H]3CC[C@]12C` (some centres undefined): the values for the CC50 in the experiment with CEM-SS and with MT4 [2] were over 200 µM and over 125 µM, respectively. In addition, the response in experiment [4] was half-maximal at 73.8 µM (EC50).
As for `CC(C)CCCC(C)[C@H]1CC[C@H]2[C@@H]3CCC4C[C@@H](CCCC(c5cc(Cl)c(O)c(C(=O)NCC(=O)O)c5)c5cc(Cl)c(O)c(C(=O)NCC(=O)O)c5)CC[C@]4(C)[C@H]3CC[C@]12C` (some centres undefined), the CC50 in the experiment on CEM-SS was over 200 µM; in the experiment with MT4 [2], over 125 µM. A half-maximal response in experiment [4] (EC50) required 39.4 µM.
With `CC(C)CCCC(C)[C@H]1CC[C@H]2[C@@H]3CCC4C[C@@H](CCC=C(c5cc(Cl)c(O)c(C(=O)N[C@@H](CC(C)C)C(=O)O)c5)c5cc(Cl)c(O)c(C(=O)N[C@@H](CC(C)C)C(=O)O)c5)CC[C@]4(C)[C@H]3CC[C@]12C` (some centres undefined), the values for the CC50 in the experiment on CEM-SS and with MT4 [2] were over 200 µM and over 125 µM, respectively. Besides, the EC50 in experiment [3] turned out to be 40 µM; in experiment [4] it was 63.4 µM.
Turning to `COc1c(Cl)cc(Cc2cc(C(=CCC[C@H]3CC[C@@]4(C)C(CC[C@H]5[C@@H]6CC[C@H](C(C)CCCC(C)C)[C@@]6(C)CC[C@@H]54)C3)c3cc(Cc4cc(Cl)c(OC)c(C(=O)O)c4)c(OC)c(C(=O)O)c3)cc(C(=O)O)c2OC)cc1C(=O)O` (some centres undefined), the results for the CC50 in the experiment with CEM-SS and in the experiment on MT4 [2] were 50 µM and 41 µM, respectively. The concentration giving a half-maximal response (EC50) in experiment [3] was determined as 2.9 µM; in experiment [4], 12.5 µM.
In the case of `CC(C)CCCC(C)[C@H]1CC[C@H]2[C@@H]3CCC4C[C@@H](CCC=C(c5cc(Cl)c(O)c(C(=O)N[C@@H](CC(=O)O)C(=O)O)c5)c5cc(Cl)c(O)c(C(=O)N[C@@H](CC(=O)O)C(=O)O)c5)CC[C@]4(C)[C@H]3CC[C@]12C` (some centres undefined), the 50% cytotoxic concentration (CC50) with CEM-SS is 90 µM; in the experiment on MT4 [2] it was over 125 µM.
For the compound `CC(C)CCCC(C)[C@H]1CC[C@H]2[C@@H]3CCC4C[C@@H](CCC=C(c5cc(Cl)c(OCc6ccc(CC(=O)O)cc6)c(C(=O)O)c5)c5cc(Cl)c(OCc6ccc(CC(=O)O)cc6)c(C(=O)O)c5)CC[C@]4(C)[C@H]3CC[C@]12C` (some centres undefined), the EC50 turned out to be 1.8 µM in experiment [3] and 4.1 µM in experiment [4].
As to `CC(C)CCCC(C)[C@H]1CC[C@H]2[C@@H]3CCC4C[C@@H](CCC=C(c5cc(Cl)c(O)c(C(=O)N[C@@H](Cc6ccccc6)C(=O)O)c5)c5cc(Cl)c(O)c(C(=O)N[C@@H](Cc6ccccc6)C(=O)O)c5)CC[C@]4(C)[C@H]3CC[C@]12C` (some centres undefined), the CC50 in the experiment on CEM-SS was over 200 µM; with MT4 [2], 62 µM. Also, the concentration for a half-maximal effect (EC50) in experiment [3] is over 200 µM; in experiment [4], over 62 µM.
Consider `CC(C)CCCC(C)[C@H]1CC[C@H]2[C@@H]3CCC4C[C@@H](CCC=C(c5cc(Cl)c(OCc6ccc(-c7cccc(C(=O)O)c7)cc6)c(C(=O)O)c5)c5cc(Cl)c(OCc6ccc(-c7cccc(C(=O)O)c7)cc6)c(C(=O)O)c5)CC[C@]4(C)[C@H]3CC[C@]12C` (some centres undefined), for which half-maximal cytotoxicity in the experiment with MT4 [2] (CC50) was put at 79 µM. The concentration for a half-maximal effect (EC50) came to 6.1 µM in experiment [3] and 12 µM in experiment [4].
For `CC(C)CCCC(C)[C@H]1CC[C@H]2[C@@H]3CCC4C[C@@H](CCC=C(c5cc(Cl)c(O)c(C(=O)O)c5)c5cc(Cl)c(O)c(C(=O)O)c5)CC[C@]4(C)[C@H]3CC[C@]12C` (some centres undefined) the same measures were over 125 µM, 5.1 µM and 3 µM.
`COc1ccc(C(=O)Nc2cc(C(=CCC[C@H]3CC[C@@]4(C)C(CC[C@H]5[C@@H]6CC[C@H](C(C)CCCC(C)C)[C@@]6(C)CC[C@@H]54)C3)c3cc(NC(=O)c4ccc(OC)c(C(=O)O)c4)c(OC)c(C(=O)O)c3)cc(C(=O)O)c2OC)cc1C(=O)O` (some centres undefined): the cytotoxic concentration (CC50) with CEM-SS was 47 µM; in the experiment on MT4 [2] it was 81 µM. Also, the EC50 in experiment [3] is 28.6 µM; in experiment [4], 8.4 µM.
`CC(C)CCCC(C)[C@H]1CC[C@H]2[C@@H]3CCC4C[C@@H](CCC=C(c5cc(Cl)c(OCc6ccc(C(=O)O)cc6)c(C(=O)O)c5)c5cc(Cl)c(OCc6ccc(C(=O)O)cc6)c(C(=O)O)c5)CC[C@]4(C)[C@H]3CC[C@]12C` (some centres undefined): the midpoint of cytotoxicity with MT4 [2], the CC50, lay at 89 µM. Further, in experiment [3], the concentration giving a half-maximal response (EC50) came out at 0.5 µM.
On to `CC(C)CCCC(C)[C@H]1CC[C@H]2[C@@H]3CCC4C[C@@H](CCCC(c5cc(Cl)c(O)c(C(=O)N[C@@H](CCC(=O)O)C(=O)O)c5)c5cc(Cl)c(O)c(C(=O)N[C@@H](CCC(=O)O)C(=O)O)c5)CC[C@]4(C)[C@H]3CC[C@]12C` (some centres undefined), for which the CC50 in the experiment with CEM-SS is 34 µM; with MT4 [2] it was over 125 µM. The EC50 in experiment [4] was 10.3 µM.
Take `CC(C)CCCC(C)[C@H]1CC[C@H]2[C@@H]3CCC4C[C@@H](CCC=C(c5cc(Cl)c(OCc6cccc(C(=O)O)c6)c(C(=O)O)c5)c5cc(Cl)c(OCc6cccc(C(=O)O)c6)c(C(=O)O)c5)CC[C@]4(C)[C@H]3CC[C@]12C` (some centres undefined): the 50% cytotoxic concentration (CC50) with MT4 [2] worked out at 76 µM. That is a double-digit micromolar value.
With `CC(C)CCCC(C)[C@H]1CC[C@H]2[C@@H]3CCC4C[C@@H](CCC=C(c5cc(Cl)c(O)c(C(=O)N[C@@H](CCC(=O)O)C(=O)O)c5)c5cc(Cl)c(O)c(C(=O)N[C@@H](CCC(=O)O)C(=O)O)c5)CC[C@]4(C)[C@H]3CC[C@]12C` (some centres undefined), the CC50 with CEM-SS is 82 µM; in the experiment on MT4 [2] it was over 125 µM. In addition, the EC50 in experiment [4] came to 8.9 µM.
In the case of `CC(C)CCCC(C)[C@H]1CC[C@H]2[C@@H]3CCC4C[C@@H](CCC=C(c5cc(Cl)c(OCc6ccccc6C(=O)O)c(C(=O)O)c5)c5cc(Cl)c(OCc6ccccc6C(=O)O)c(C(=O)O)c5)CC[C@]4(C)[C@H]3CC[C@]12C` (some centres undefined), the EC50 in experiment [3] was 39.8 µM; in experiment [4] it was over 37 µM.
On to `CC(C)CCCC(C)[C@H]1CC[C@H]2[C@@H]3CCC4C[C@@H](CCCC(c5cc(Cl)c(OCc6ccc(C(=O)O)cc6)c(C(=O)O)c5)c5cc(Cl)c(OCc6ccc(C(=O)O)cc6)c(C(=O)O)c5)CC[C@]4(C)[C@H]3CC[C@]12C` (some centres undefined), for which the CC50 in the experiment with CEM-SS is over 200 µM; in the experiment on MT4 [2], over 125 µM. Also, the EC50 in experiment [3] was found to be 4.8 µM; in experiment [4] it was 5.1 µM.
`CC(C)CCCC(C)[C@H]1CC[C@H]2[C@@H]3CCC4C[C@@H](CCC=C(c5cc(Cl)c(OCc6ccc(-c7ccc(C(=O)O)cc7)cc6)c(C(=O)O)c5)c5cc(Cl)c(OCc6ccc(-c7ccc(C(=O)O)cc7)cc6)c(C(=O)O)c5)CC[C@]4(C)[C@H]3CC[C@]12C` (some centres undefined) returned a 50% cytotoxic concentration (CC50) in the experiment with MT4 [2] of 100 µM. Further, the EC50 in experiment [3] and in experiment [4] was over 100 µM in each case.
In the case of `CC(C)CCCC(C)[C@H]1CC[C@H]2[C@@H]3CCC4C[C@@H](CCC=C(c5cc(Cl)c(OCc6ccc(-c7ccccc7C(=O)O)cc6)c(C(=O)O)c5)c5cc(Cl)c(OCc6ccc(-c7ccccc7C(=O)O)cc6)c(C(=O)O)c5)CC[C@]4(C)[C@H]3CC[C@]12C` (some centres undefined), the concentration for a half-maximal effect (EC50) stood at 5.2 µM in experiment [3] and 10.1 µM in experiment [4].
